TAAR1 ag – agonists of human TAAR1 | CHO RD-HGA16 TAAR1, Fluo-8 calcium fluorescence; vehicle wells 0%, saturating PEA agonist 100% | Q96RJ0 | 0.99% of 360,000 active | activation, % at 3 µM;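 active means activation above the mean activation of all test compounds in the run plus 3 SD, cut at about 38% in these data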
Target sequence (Q96RJ0 whole entry, looked up): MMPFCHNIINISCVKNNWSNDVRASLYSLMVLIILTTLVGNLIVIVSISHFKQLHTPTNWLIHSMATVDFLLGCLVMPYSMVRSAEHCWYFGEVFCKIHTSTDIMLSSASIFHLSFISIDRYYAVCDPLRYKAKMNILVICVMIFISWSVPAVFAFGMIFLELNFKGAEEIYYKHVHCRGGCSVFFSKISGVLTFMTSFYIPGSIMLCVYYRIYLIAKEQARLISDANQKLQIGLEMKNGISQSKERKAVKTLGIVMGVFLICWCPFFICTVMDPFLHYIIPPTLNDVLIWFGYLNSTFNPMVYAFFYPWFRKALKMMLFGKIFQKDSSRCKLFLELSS
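Signal – calcium-sensitive Fluo-8 signal, excitation 470-495, emission 515-575 nm · System – RD-HGA16 (CHO) cells co-expressing Gα16 and hTAAR1 · Incubation – 17-24 h seeding, 75 min 37 °C dye, 30 min RT · Compound dosing – 3 µM single concentration · Repeats – no replicates (n 1)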
CHO parental Ca – signal in parental CHO cells, OX1R antagonist counter-screen; parental CHO-K1, ATP-induced calcium, Fluo-8 fluorescence; inhibition, % at 5.6 µM; 0.63% of 330,000 active; AID 463079;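 active means inhibition above that plate's mean sample inhibition plus 3 SD, cut at about 26% in these data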
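Assay system – parental CHO cells · Reagent – ATP stimulus · Detection – intracellular calcium via Fluo-8 no-wash fluorescent dye · Evaluation – percent inhibition of ATP-evoked calcium rise, normalized to controls · Controls – ATP wells versus no-ATP DMSO wells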
TAAR1 antag – antagonists of human TAAR1 | Q96RJ0 | CHO RD-HGA16 TAAR1, Fluo-8 calcium fluorescence, antagonist | inhibition, % at 3 µM | 1.5% of 360,000 active;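 active means inhibition above a per-plate cutoff, the mean inhibition of test compounds on that plate plus 3 SD, cut at about 49% in these data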
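Assay system: RD-HGA16 CHO cells with stable hTAAR1 and Gα16 / Reagent: EC80 β-phenethylamine stimulus / Doses: 3 µM, single point / Timing: dye loading 75 min at 37 °C, then 30 min room temperature / Measured by: Fluo-8 intracellular calcium dye fluorescence, real-time kinetic reads / Controls: vehicle wells and EC80 agonist wells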
GPR7 antagonist – antagonists of human GPR7 (neuropeptides B/W receptor 1); GPR7-expressing cells, fluorescence antagonist assay; inhibition, % at 4.4 µM; 1.1% of 290,000 active; AID 1861; in the data active means inhibition above about 16%, passing the limit was not always enough;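 further: cells stimulated with the agonist NPW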
Target sequence (P48145 whole entry, looked up): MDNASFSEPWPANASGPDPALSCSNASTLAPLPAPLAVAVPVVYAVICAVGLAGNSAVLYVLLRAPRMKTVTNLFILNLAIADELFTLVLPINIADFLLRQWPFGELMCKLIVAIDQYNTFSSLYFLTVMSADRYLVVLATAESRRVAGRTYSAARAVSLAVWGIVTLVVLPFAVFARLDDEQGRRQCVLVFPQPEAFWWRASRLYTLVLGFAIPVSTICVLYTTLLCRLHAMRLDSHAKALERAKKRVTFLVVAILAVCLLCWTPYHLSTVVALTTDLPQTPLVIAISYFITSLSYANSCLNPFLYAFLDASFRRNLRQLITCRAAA
OX1R antag-1 – OX1R (human) antagonism. O43613. OX1R-expressing cells, FRET antagonist read-out. inhibition, % at 6.6 µM. 1.8% of 330,000 active. AID 485270; in the data active means inhibition mostly above about 38%, no sharp cut-off; inactive means mostly below about 40%
OX1R antag-2 – antagonists of human orexin 1 receptor | O43613 | CHO/OX1R cells, Fluo-8 calcium fluorescence, orexin A | inhibition, % at 5 µM | 0.43% of 330,000 active | AID 434989;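 active means inhibition above its plate's threshold, mean inhibition of all tested compounds on the plate plus 3 SD, cut at about 37% in these data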
OX1R Fluo8 conf – OX1R (human) antagonism, confirmed | shares compounds with OX1R antag-2 | CHO/OX1R cells, orexin A calcium Fluo-8 fluorescence | inhibition, % at 5 µM | 38% of 1,100 active | AID 492963; in the data active means inhibition above about 29%
CHO Ca counter – counter-screen for OX1R antagonists: effect in parental CHO cells; inhibition, % at 5.6 µM; 9.3% of 1,100 active; parental CHO-K1, ATP-induced calcium, Fluo-8 fluorescence; shares compounds with OX1R antag-2;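 active means inhibition above a per-plate limit, the mean inhibition of that plate's test compounds plus 3 SD, cut at about 25% in these data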
OX1R HTRF conf – confirmation of human orexin 1 receptor antagonists, HTRF format | shares compounds with OX1R antag-1 | OX1R-expressing cells, HTRF antagonist assay | inhibition, % at 6.6 µM | 49% of 1,800 active; in the data active means inhibition above about 55%;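 further: CHO cells expressing OX1R stimulated with orexin A at about EC80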
CHO-K1 HTRF – counter-screen: parental CHO-K1 HTRF response; shares compounds with OX1R antag-1; parental CHO-K1 cells, HTRF counterscreen; inhibition, % at 6.6 µM; 48% of 1,800 active; AID 493232; in the data active means inhibition above about 17%
Hits are given with their value; . = inactive; / = no result given. Compounds with a hit are over-represented: about 4.6% of the library has one in this group of screens.

SMILES	TAAR1 ag	CHO parental Ca	TAAR1 antag	GPR7 antagonist	OX1R antag-1	OX1R antag-2	OX1R Fluo8 conf	CHO Ca counter	OX1R HTRF conf	CHO-K1 HTRF
CN(Cc1c(C(=O)N/N=C/c2cccs2)nnn1-c1nonc1N)c1ccccc1	.	.	.	.	82	55	32	.	89	.
COc1ccc(OCC(=O)NNc2c3ccccc3nc3ccccc23)cc1	.	.	58.6	.	101.8	41.1	.	.	.	.
Cc1ccccc1NC(=O)COC(=O)[C@@H]1CCCN1C(=O)c1cccs1	.	.	.	/	.	.	/	/	/	/
O=C(COC(=O)c1cc(-c2cccc(Br)c2)nc2ccccc12)NCC1CCCO1 (stereo not drawn)	.	.	.	.	86	44	40	.	68	.
Cc1ccccc1NC(=O)CCCNC(=O)c1ccc(Cl)cc1	.	.	.	.	.	.	/	/	/	/
Cc1cc(Cl)ccc1OCCCC(=O)NCCN1C(=O)S/C(=C\c2cccnc2)C1=O	.	.	.	.	114	94	94	.	91	.
Cc1ccc(O)c(NC(=O)CSc2n[nH]c(-c3ccccc3)n2)c1	.	.	.	.	.	.	/	/	/	/
COc1ccc(C(=O)/C=C/c2cn(CN3CCN(C)CC3)c3ccccc23)cc1	/	.	/	.	71	.	.	.	.	.
CCSc1nnc(NC(=O)c2ccc3ccccc3n2)s1	.	.	.	.	93.5	78.8	43.5	.	92.0	.
Cc1ccc(-c2c(C)sc(NC(=O)C3C4CCC(O4)C3C(=O)O)c2C(=O)OC(C)C)cc1 (stereo not drawn)	.	.	.	.	78	52	.	.	60	.
COc1cccc(CN2CC(C(=O)N3CCN(C(C)C)CC3)CCC2=O)c1 (stereo not drawn)	.	.	.	.	.	.	/	/	/	/
CC(=O)N1c2ccc(S(=O)(=O)N(C)C3CCCCC3)cc2CC1C (stereo not drawn)	.	.	.	.	.	.	/	/	/	/
COc1ccc(OCCn2c(=N)n(CCO)c3ccccc32)cc1	.	.	.	.	.	.	/	/	/	/
Cc1ccc(C(=O)N/C(=C\c2sccc2C)C(=O)NCCCN2CCOCC2)cc1	.	.	.	.	.	.	/	/	/	/
COc1ccc(CNC(=O)c2csc(Cc3ccccc3)n2)cc1	.	.	.	.	.	.	/	/	/	/
O=c1c2ccccc2oc2ccc(NCCCN3CCOCC3)cc12	.	.	.	.	.	.	/	/	/	/
CCC(C(=O)Nc1ccncc1)c1ccccc1 (stereo not drawn)	.	.	.	.	.	.	/	/	/	/
O=C1c2ccccc2-c2n[nH]c(=O)c3ccc(N4CCCCC4)c1c23	.	.	.	.	.	.	.	.	/	/
CCOC(=O)C1=C(COC(=O)c2cc(Br)c(Br)s2)NC(=O)NC1C (stereo not drawn)	.	.	.	/	49.3	.	.	.	.	.
COc1cc(NC(=O)CSCc2cnn(-c3ccccc3)c2-n2cccc2)cc(OC)c1	.	.	.	.	78	50	.	.	89	.
Oc1ccccc1/C=N/Nc1nn[nH]n1	.	.	.	.	.	.	/	/	/	/
COc1ccccc1N(C)S(=O)(=O)c1ccc(Cl)c(C(=O)OCc2c(C)noc2C)c1	.	.	.	.	54	.	.	.	.	.
CC(Sc1ccc(Cl)cc1)C(=O)NNC(=O)c1ccccc1O (stereo not drawn)	.	.	.	.	66	.	32	.	75	.
Fc1cccc2sc(Nc3nc4cc5c(cc4s3)OCO5)nc12	.	.	.	.	76	41	.	.	59	.
CN(Cc1c(C(=O)N/N=C/c2cccc(F)c2)nnn1-c1nonc1N)C1CCCCC1	.	.	.	.	.	.	/	/	/	/
SMILES	TAAR1 ag	CHO parental Ca	TAAR1 antag	GPR7 antagonist	OX1R antag-1	OX1R antag-2	OX1R Fluo8 conf	CHO Ca counter	OX1R HTRF conf	CHO-K1 HTRF
O=c1c2ccccc2oc2cc(-c3ccc4cc[nH]c4c3)ccc12	.	.	.	/	80	75	.	.	78	.
COc1ccc(OCC(=O)OCC(=O)Nc2cc(S(=O)(=O)N3CCOCC3)ccc2Cl)cc1	.	.	.	/	.	.	/	/	/	/
COc1cccc(NC(=O)CN(C)C(=O)c2ccccc2OCC(=O)Nc2cccc(C(F)(F)F)c2)c1	.	.	.	/	.	.	/	/	/	/
Cc1ccc(S(=O)(=O)N2CCCC2C(=O)Nc2nc3c(s2)CCCC3)cc1 (stereo not drawn)	.	.	.	.	78	44	31	.	93	.
COc1ccc(NC(=O)C(=O)Nc2cccc3cccnc23)cc1OC	.	.	.	.	81	53	61	.	93	.
O=C(Nc1ccccc1)[C@@H]1CCCN1S(=O)(=O)c1ccc(Cl)cc1	.	.	.	/	62	45	39	.	78	.
COCc1c(C(=O)NCCc2ccc(OC(F)F)cc2)oc2ccccc12	.	.	.	/	.	.	/	/	/	/
COCCNC(=O)c1ccc(NC(=O)C2(c3ccccc3)CCCC2)cc1	.	.	.	.	.	.	/	/	/	/
Cc1ccc(C(=O)Nc2ccc(Br)c(C(F)(F)F)c2)cc1	.	.	.	.	51	.	.	.	.	.
C[C@@H]1CCCCO[C@H](CN(C)S(=O)(=O)c2cn(C)cn2)[C@@H](C)CN([C@H](C)CO)C(=O)c2cc(NC(=O)CCCN(C)C)ccc2O1	.	/	.	/	/	/	/	/	/	/
CCOC(=O)N1CCN(S(=O)(=O)c2cc(OCC(=O)NC3CCCCC3)c(C)cc2Cl)CC1	.	.	.	.	.	.	/	/	/	/
CN(C)c1cccc(C(=O)N2CCCC(CCC(=O)N3CCN(c4ccccn4)CC3)C2)c1 (stereo not drawn)	.	.	.	.	.	.	/	/	/	/
CSc1cccc(N2CC(C(=O)NCCN3C(=O)S/C(=C\c4cccnc4)C3=O)CC2=O)c1 (stereo not drawn)	.	.	.	/	145	.	67	.	112	33
COc1ccc(NC(=O)CCSc2cc(C)c3ccccc3n2)cc1	.	.	.	.	.	.	/	/	/	/
Cc1cc(-c2ccc(N3CCOCC3)cc2)nc2ccccc12	.	.	.	.	91	.	54	.	93	.
O=C(OCc1cc(=O)n2c(n1)sc1ccccc12)c1cccc(O)c1	.	.	.	.	97	.	52	.	86	.
